Source: PubChem BioAssay (several laboratories)
Hits are enriched below; roughly 5.6% of the tested compounds scored in any of these assays.
MPTP block – mitochondrial permeability transition pore inhibitors, primary screen, biochemical, isolated mouse mitochondria, absorbance; actives 1.4% (n = 360,000); Ca2+ swelling absorbance, 30 min; inhibition, % at 10 µM;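 active = inhibition of 50% or more, scaled per plate between neutral and stimulator controls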
XBP1 UPR activ – activators of adaptive XBP1 UPR arm, primary screen, cell-based, CHO-XBP1 luciferase reporter, luminescence, uHTS. IRE1-XBP1 UPR activation; percent of tunicamycin response, DMSO as zero. activation, % at 20 µM. actives 0.33% (n = 330,000). AID 463104, 2010;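 active = versus positive control, 20 µM dose yields 30% or more activation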
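Material: CHO cell line with stable XBP1 luciferase reporter; schedule: 16-18 h cell attachment at 37 °C, then 6 h compound exposure; signal: glow luminescence from Steady-Glo reagent; medium: serum-containing F12 medium, 10% FBS; benchmarks: tunicamycin 10 µg/mL and vehicle-only wells; read-out: percent activation relative to tunicamycin reference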
aDG glyco up – activators of alpha-DG glycosylation, primary screen, uHTS, Pro5-aDG cells, AlphaScreen | actives 0.22% (n = 360,000) | activation, % at 10 µM | AID 624168, 2012 | alpha-DG glycosylation AlphaScreen (IIH6); 0% Pro5, 100% B10-LARGE cell signal;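 active = activation of at least 8% versus controls, or a plate z-score of at least 8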;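 also: Pro5 are CHO cells carrying HIG-tagged alpha-DG that lacks glycosylation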
CHOP inh – inhibitors of CHOP promoter induction, primary screen, cell-based, unfolded protein response, luciferase reporter; AID 2732, 2010; actives 3.8% (n = 220,000); CHO-K1 CHOP-promoter luciferase, tunicamycin-induced, 15-18 h; inhibition, % at 10 µM;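 active = compounds that reduced the stress-induced luciferase reporter signal by more than about 70% of percent inhibition, limit read from the data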
NR3A LBD binder – binders of NR3A ligand-binding domain, primary screen, biophysical, differential scanning fluorimetry, uHTS; actives 2.5% (n = 340,000); Tm shift relative to glycine control, % at 25 µM; AID 1259313, 2017; Glutamate receptor ionotropic, NMDA 3A (GRIN3A) ligand-binding domain; NR3A LBD differential scanning fluorimetry, Tm shift; 0% = protein alone, 100% = glycine-bound protein;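 active = melting temperature shift of at least 10% of the positive control shift, at one fixed dose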
UPR CHOP act – activators of apoptotic CHOP UPR arm, primary screen, cell-based, CHO-CHOP luciferase reporter, luminescence, uHTS. activation, % at 10 µM. actives 0.34% (n = 330,000). AID 449763, 2010. UPR activation; percent of tunicamycin response over DMSO baseline;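 active = at 10 µM dose, activation of 40% or more, normalized to positive control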
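Test system: CHO-CHOP cells, stable luciferase reporter of PERK-eIF2a-CHOP signalling | Quantity: 500 CHO-CHOP cells per well | Buffer or medium: F12 plus 10% serum | Compound dosing: 10 µM single point, 0.5% DMSO | Schedule: 6 h compound treatment, 37 °C | Signal: Luciferase luminescence | Control set: Tunicamycin high control, DMSO low control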
A number is an active result; . = inactive; / = not tested or not shown.

SMILES	MPTP block	XBP1 UPR activ	aDG glyco up	CHOP inh	NR3A LBD binder	UPR CHOP act
CC/C(=N/Nc1ccccc1Cl)c1cnnc(-c2ccccc2)n1	.	.	.	.	.	.
O=C(c1cccc(F)c1)N1CCN=C1SCc1cccnc1	.	.	.	86	.	.
COC(=O)c1ccccc1NS(=O)(=O)c1ccc(Cl)nc1	.	.	.	.	.	.
O=C(CCNC(=O)c1ccccc1Cl)Nc1ccc2c(c1)OCCO2	.	/	.	/	/	/
Cc1ccc(S(=O)(=O)N/N=C\c2ccc([N+](=O)[O-])o2)cc1C	.	.	.	/	.	.
CC1(C(=O)NCCCN2CCCC2=O)CCN1CCc1ccccc1 (stereo not given)	.	/	.	/	/	/
NS(=O)(=O)c1ccc(CNS(=O)(=O)c2ccc3c(c2)OCCO3)cc1	.	.	.	/	.	.
Cc1cccc(/C=N/n2c(-c3cc(-c4ccccc4)n[nH]3)n[nH]c2=S)c1	.	.	.	74.8	.	.
COc1ccc(C2=NOC(C(=O)N3CCCCCC3)C2)cc1OC (stereo not given)	.	.	.	.	.	.
O=C(O)c1cc2nc3c(c(C(F)(F)F)n2n1)CCc1ccccc1-3	.	.	.	.	11	.
CCCS(=O)(=O)NC(=O)C1(C)CCN(C(=O)c2cccc(C)c2C)C1 (stereo not given)	.	/	.	/	/	/
O=C(NC1CCN(Cc2ccccc2)CC1)c1ccccc1Cl	.	.	.	/	.	.
Fc1ccc(-c2csc(NC(=S)Nc3ccccc3)n2)cc1	.	.	.	/	25	.
COc1ccccc1/C=C1\SC(=S)N(CC(=O)NC2CCS(=O)(=O)C2)C1=O (stereo not given)	.	.	.	/	.	.
CCCNC(=S)Nc1ccc(Br)cc1	.	.	.	.	.	.
O=C(Nc1ccccc1C(=O)NCCc1ccccc1)c1ccco1	.	.	.	.	16	.
C=CCc1ccccc1OCC(O)CN1CCN(c2ccccc2F)CC1 (stereo not given)	.	.	.	77.8	.	.
Cc1cc(NC(=O)c2ccc(Cl)cc2)cc(C)c1OCC(=O)N1CCOCC1	.	.	.	/	13	.
Cc1ccc(NCC(=O)N/N=C/c2ccc(-c3cccc(C(F)(F)F)c3)o2)cc1	.	.	.	81	25	.
CN(C)c1ccc(N=Nc2cccc(F)c2)cc1	.	.	.	/	.	.
CCNC(=O)COC(=O)COc1ccc(Cl)cc1C	.	.	.	.	.	.
O=c1ccn([C@@H]2O[C@H](CNCC3=Cc4cc(O)ccc4OC3)[C@@H](O)[C@H]2O)c(=O)[nH]1	.	/	.	/	.	/
O=c1/c(=C\c2ccc(O)cc2)sc2nc(-c3ccccc3)c(-c3ccccc3)n12	.	.	.	91	.	.
Cc1cccc(-c2cc3nc4c(c(N5CCC6(CC5)OCCO6)n3n2)CCCC4)c1	.	.	.	/	15	.
CCOc1cc(/C=N/Nc2ccc(S(=O)(=O)Nc3ccccc3C(=O)O)cc2[N+](=O)[O-])cc(Cl)c1O	.	/	.	/	/	/
SMILES	MPTP block	XBP1 UPR activ	aDG glyco up	CHOP inh	NR3A LBD binder	UPR CHOP act
COc1ccccc1NC(=O)CCN1C(=O)c2ccccc2S1(=O)=O	.	.	.	.	.	.
Nc1nn(-c2ccccc2)c(N)c1N=Nc1cccc(F)c1	.	.	.	.	11	.
O=C(N/N=C/c1ccc([N+](=O)[O-])o1)c1cn(-c2ccccc2)nc1-c1ccccc1	.	.	.	95	13	.
CN(C)c1ccc(/C=C/C(=O)c2ccc(O)cc2)cc1	.	/	.	/	12	/
Cc1ccc(C(=O)NC(=S)Nc2ccc(-c3cc4ccccc4oc3=O)cc2)c(C)c1	.	.	.	95	.	.
CC(=O)Nc1ccc(S(=O)(=O)N(C)c2ccccc2)cc1	.	.	.	.	.	.
CCN(C(=O)c1ccco1)c1nnc(-c2cccnc2)s1	.	.	.	/	.	.
